Results published in ChEMBL document CHEMBL4814016, “Balancing potency and basicity by incorporating fluoropyridine moieties: Discovery of a 1-amino-3,4-dihydro-2,6-naphthyridine BACE1 inhibitor that affords robust and sustained central Aβ reduction” (Eur J Med Chem, 2021).
One block for each compound: values may come before it.

Key:
Beta-secretase 1 [1] = target: T1, Beta-secretase 1 (Homo sapiens, UniProt P56817); assay: Inhibition of BACE1 in human SH-SY5Y cells expressing APP assessed as reduction in Abeta40 by HTRF assay; assay type: cell-based
Outline: (§1)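 The figures are means of at least two determinations. BACE1 activity was measured with a biochemical HTRF assay on an APP-derived peptide substrate. In the cellular assay, secreted Aβ40 from SH-SY5Y neuroblastoma cells transfected with human APP was measured by HTRF, and the IC50 derived from it.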

[2] = Dissociation constant, pKa of compound by capillary electrophoresis; assay type: physicochemical
Outline: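 pKa measured by capillary electrophoresis.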

Beta-secretase 1 [3] = target: T1, Beta-secretase 1; assay: Inhibition of BACE1 (unknown origin) by HTRF assay; outline: as §1
hERG (KCNH2) = hERG (KCNH2) (Homo sapiens, UniProt Q12809); assay: Inhibition of human ERG at 5 uM by automated patch clamp assay relative to control
Outline: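 hERG inhibition measured at 5 µM with an automated patch clamp assay.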

P-gp (MDR1, ABCB1) = P-gp (MDR1, ABCB1) (Homo sapiens, UniProt P08183); assay: Substrate activity at P-gp (unknown origin) transfected in LLC-PK1 cells expressing human MDR1 gene assessed as efflux ratio; assay type: ADME, cell-based
[4] = AUC in Beagle dog at 1 mg/kg, po; details: in vivo
[5] = Volume of distribution at steady state in rat at 0.5 mg/kg, iv; assay type: ADME, organism-based; details: in vivo, read-out: Vdss
Outline: (§2)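 Single iv dose of 0.5 mg/kg in rats, n = 2. Total clearance and steady-state volume of distribution were taken from the plasma profile.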

[6] = Fraction unbound in Beagle dog serum; assay type: ADME, cell-free, Canis lupus familiaris
Outline: (§3)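 Fraction unbound measured in rat and dog serum.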

[7] = Ratio of drug level in brain to plasma in rat at 0.5 mg/kg, iv; assay type: ADME, organism-based
Outline: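 Rats given 0.5 mg/kg iv, n = 2. Result is the total brain-to-plasma concentration ratio (Kp).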

[8] = Plasma concentration in Beagle dog at 1 mg/kg, po measured after 24 hrs; assay type: ADME, organism-based, Canis lupus familiaris
Outline: (§4)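 Beagle dogs, n = 3, were given 1 mg/kg orally as a suspension in 0.5% methylcellulose. Plasma and CSF drug concentrations were measured at 3, 7, 10 and 24 h. The CSF ratio is CSF concentration over unbound plasma concentration.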

[9] = Cmax in Beagle dog at 1 mg/kg, po; details: in vivo
[10] = AUC in rat at 1 mg/kg, po; assay type: ADME, organism-based; set-up: dose 1 mg/kg; details: in vivo
Outline: (§5)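 Rats dosed orally at 1 mg/kg, n = 2. Plasma AUC, Cmax and Tmax were taken from the profile. Bioavailability was calculated against an iv dose of 0.5 mg/kg, n = 2.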

[11] = Drug concentration in Beagle dog cerebrospinal fluid at 1 mg/kg, po measured after 10 hrs; assay type: ADME, organism-based, Canis lupus familiaris; details: read-out: Ct; outline: as §4
[12] = Ratio of drug level in Cerebrospinal fluid to plasma in Beagle dog at 1 mg/kg, po measured after 10 hrs; assay type: ADME, organism-based, Canis lupus familiaris, CSF/Plasma; outline: as §4
[13] = Clearance in rat at 0.5 mg/kg, iv; assay type: ADME, organism-based; details: in vivo; outline: as §2
[14] = Drug concentration in Beagle dog cerebrospinal fluid at 1 mg/kg, po measured after 24 hrs; assay type: ADME, organism-based, Canis lupus familiaris; details: read-out: Ct; outline: as §4
[15] = Ratio of drug level in Cerebrospinal fluid to plasma in Beagle dog at 1 mg/kg, po measured after 24 hrs; assay type: ADME, organism-based, Canis lupus familiaris, CSF/Plasma; outline: as §4
[16] = Tmax in Beagle dog at 1 mg/kg, po; details: in vivo
[17] = Cmax in rat at 1 mg/kg, po; assay type: ADME, organism-based; set-up: route oral, dose 1 mg/kg; details: in vivo; outline: as §5
[18] = Ratio of drug level in Beagle dog cerebrospinal fluid after 24 hrs to IC50 for inhibition of BACE1 in human SH-SY5Y cells expressing APP assessed as reduction in Abeta40 by HTRF assay; assay type: cell-based
Outline: (§6)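 CSF drug concentration in dogs dosed orally at 1 mg/kg (0.5% methylcellulose suspension) at 10 and 24 h, divided by the cellular Aβ40 HTRF IC50 from SH-SY5Y cells expressing human APP.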

[19] = In vivo inhibition of amyloid beta in Beagle dog cerebrospinal fluid at 1 mg/kg, po measured after 10 hrs by ELISA; assay type: functional; details: Canis lupus familiaris
Outline: (§7)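 Beagle dogs, n = 3, received 1 mg/kg orally as a 0.5% methylcellulose suspension. Total Aβ in CSF was measured by ELISA at 10 and 24 h and expressed as % reduction.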

[20] = Plasma concentration in Beagle dog at 1 mg/kg, po measured after 7 hrs; assay type: ADME, organism-based, Canis lupus familiaris; outline: as §4
[21] = Oral bioavailability in rat at 1 mg/kg; assay type: ADME, organism-based; details: in vivo; outline: as §5
[22] = Plasma concentration in Beagle dog at 1 mg/kg, po measured after 10 hrs; assay type: ADME, organism-based, Canis lupus familiaris; outline: as §4
[23] = Plasma concentration in Beagle dog at 1 mg/kg, po measured after 3 hrs; assay type: ADME, organism-based, Canis lupus familiaris; outline: as §4
[24] = Metabolic stability in rat liver microsomes assessed as parent compound remaining measured after 30 mins; assay type: ADME, Microsome; details: read-out: Stabilty
Outline: (§8)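 Parent compound remaining (%) measured after 30 min incubation in rat or dog liver microsomes.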

[25] = Tmax in rat at 1 mg/kg, po; assay type: ADME, organism-based; details: in vivo; outline: as §5
[26] = In vivo inhibition of amyloid beta in Beagle dog cerebrospinal fluid at 1 mg/kg, po measured after 24 hrs by ELISA; assay type: functional; details: Canis lupus familiaris; outline: as §7
[27] = Fraction unbound in rat serum; assay type: ADME, cell-free; outline: as §3
[28] = Ratio of drug level in Beagle dog cerebrospinal fluid after 10 hrs to IC50 for inhibition of BACE1 in human SH-SY5Y cells expressing APP assessed as reduction in Abeta40 by HTRF assay; assay type: cell-based; outline: as §6
[29] = Metabolic stability in Beagle dog liver microsomes assessed as parent compound remaining measured after 30 mins; assay type: ADME, Canis lupus familiaris, Microsome; details: read-out: Stabilty; outline: as §8
Beta-secretase 1 [30] = target: T1, Beta-secretase 1; assay: Inhibition of BACE1 (unknown origin)

Sequence of P-gp (MDR1, ABCB1) (P08183 whole entry): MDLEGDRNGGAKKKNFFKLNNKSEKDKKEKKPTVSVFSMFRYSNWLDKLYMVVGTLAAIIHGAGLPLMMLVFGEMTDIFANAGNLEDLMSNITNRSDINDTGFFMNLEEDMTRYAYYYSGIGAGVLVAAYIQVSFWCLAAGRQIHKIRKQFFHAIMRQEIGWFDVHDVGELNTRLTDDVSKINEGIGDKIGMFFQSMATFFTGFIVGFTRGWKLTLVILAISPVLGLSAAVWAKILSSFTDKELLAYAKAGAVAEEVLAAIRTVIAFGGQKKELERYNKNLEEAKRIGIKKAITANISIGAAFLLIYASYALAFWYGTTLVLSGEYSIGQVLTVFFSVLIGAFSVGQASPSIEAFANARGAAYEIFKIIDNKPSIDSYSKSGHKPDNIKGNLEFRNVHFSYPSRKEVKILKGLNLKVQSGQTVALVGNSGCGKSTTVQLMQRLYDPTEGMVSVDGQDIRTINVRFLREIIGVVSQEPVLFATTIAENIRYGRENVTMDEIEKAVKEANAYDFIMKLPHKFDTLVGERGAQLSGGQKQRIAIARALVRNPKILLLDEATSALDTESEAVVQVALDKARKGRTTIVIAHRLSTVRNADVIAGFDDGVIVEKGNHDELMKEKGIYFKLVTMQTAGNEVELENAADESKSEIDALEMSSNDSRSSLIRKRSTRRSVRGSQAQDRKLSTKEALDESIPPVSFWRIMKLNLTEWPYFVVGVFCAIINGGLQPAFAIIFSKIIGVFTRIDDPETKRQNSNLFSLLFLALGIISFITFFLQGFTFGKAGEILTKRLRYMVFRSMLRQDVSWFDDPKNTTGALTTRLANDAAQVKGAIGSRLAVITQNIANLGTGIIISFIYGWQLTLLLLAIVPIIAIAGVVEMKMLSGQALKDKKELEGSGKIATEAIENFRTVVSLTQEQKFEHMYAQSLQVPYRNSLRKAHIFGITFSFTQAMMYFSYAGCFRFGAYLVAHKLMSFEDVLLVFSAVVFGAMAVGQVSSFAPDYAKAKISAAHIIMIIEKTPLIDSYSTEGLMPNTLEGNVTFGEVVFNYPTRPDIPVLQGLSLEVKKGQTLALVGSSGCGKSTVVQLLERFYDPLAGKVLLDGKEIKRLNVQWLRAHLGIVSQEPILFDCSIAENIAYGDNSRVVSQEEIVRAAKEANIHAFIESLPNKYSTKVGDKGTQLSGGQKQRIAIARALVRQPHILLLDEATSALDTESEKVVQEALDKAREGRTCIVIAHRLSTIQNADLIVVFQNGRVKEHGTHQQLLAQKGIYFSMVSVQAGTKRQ
T1 sequence (P56817 whole entry): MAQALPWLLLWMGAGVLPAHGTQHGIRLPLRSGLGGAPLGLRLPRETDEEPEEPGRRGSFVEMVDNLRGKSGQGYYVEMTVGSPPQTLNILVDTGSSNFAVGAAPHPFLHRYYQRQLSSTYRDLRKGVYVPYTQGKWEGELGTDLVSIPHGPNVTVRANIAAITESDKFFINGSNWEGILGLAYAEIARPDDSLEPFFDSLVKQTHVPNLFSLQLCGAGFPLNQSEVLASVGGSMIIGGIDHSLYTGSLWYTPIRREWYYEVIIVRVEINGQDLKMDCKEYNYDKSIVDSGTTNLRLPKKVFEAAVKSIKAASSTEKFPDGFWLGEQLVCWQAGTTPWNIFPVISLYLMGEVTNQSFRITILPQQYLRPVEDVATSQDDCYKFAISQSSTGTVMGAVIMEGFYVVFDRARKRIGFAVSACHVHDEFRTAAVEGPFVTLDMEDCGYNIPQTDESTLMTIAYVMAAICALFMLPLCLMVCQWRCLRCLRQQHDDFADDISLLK
Sequence of hERG (KCNH2) (Q12809 whole entry): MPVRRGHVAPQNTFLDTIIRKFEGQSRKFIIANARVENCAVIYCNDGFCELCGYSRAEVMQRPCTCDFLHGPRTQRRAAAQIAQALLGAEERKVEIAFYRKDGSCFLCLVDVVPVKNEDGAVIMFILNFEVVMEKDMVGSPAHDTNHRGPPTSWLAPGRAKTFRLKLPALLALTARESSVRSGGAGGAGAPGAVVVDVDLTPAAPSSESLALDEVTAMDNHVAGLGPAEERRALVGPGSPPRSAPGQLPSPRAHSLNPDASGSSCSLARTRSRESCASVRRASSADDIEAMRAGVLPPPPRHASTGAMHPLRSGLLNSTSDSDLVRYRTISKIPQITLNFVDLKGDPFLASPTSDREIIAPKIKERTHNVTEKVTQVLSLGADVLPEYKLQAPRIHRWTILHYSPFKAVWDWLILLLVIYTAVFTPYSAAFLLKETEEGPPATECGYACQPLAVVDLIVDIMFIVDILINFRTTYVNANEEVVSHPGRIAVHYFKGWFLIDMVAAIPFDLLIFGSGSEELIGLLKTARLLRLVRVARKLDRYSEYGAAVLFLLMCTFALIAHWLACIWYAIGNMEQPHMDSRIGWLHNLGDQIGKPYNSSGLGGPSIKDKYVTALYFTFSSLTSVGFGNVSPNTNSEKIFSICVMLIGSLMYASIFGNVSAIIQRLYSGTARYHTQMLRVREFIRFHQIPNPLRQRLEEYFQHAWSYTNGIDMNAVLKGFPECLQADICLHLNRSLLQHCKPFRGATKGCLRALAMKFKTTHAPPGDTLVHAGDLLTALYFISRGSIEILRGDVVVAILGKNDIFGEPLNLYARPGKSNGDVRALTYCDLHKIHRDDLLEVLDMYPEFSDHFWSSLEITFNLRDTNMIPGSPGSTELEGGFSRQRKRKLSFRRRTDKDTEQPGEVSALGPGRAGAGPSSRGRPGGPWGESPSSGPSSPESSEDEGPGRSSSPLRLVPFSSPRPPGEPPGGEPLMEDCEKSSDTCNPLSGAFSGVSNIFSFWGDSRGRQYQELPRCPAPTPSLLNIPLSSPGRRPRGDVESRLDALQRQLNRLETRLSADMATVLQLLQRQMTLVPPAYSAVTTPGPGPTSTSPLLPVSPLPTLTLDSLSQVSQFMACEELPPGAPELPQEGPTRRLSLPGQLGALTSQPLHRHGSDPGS

IC50 (Beta-secretase 1 [1]): 4.1 nM
pKa [2]: 9.4
Structure (SMILES): CC1(c2cc(NC(=O)c3ccc(C#N)cn3)ccc2F)Cc2ncccc2C(N)=N1 (configuration not stated)

IC50 (Beta-secretase 1 [3]): 118 nM
IC50 (Beta-secretase 1 [1]): 11 nM
pKa [2]: 7.3
Structure (SMILES): CC1(c2cc(NC(=O)c3ccc(C#N)cn3)ccc2F)Cc2cncc(F)c2C(N)=N1 (configuration not stated)
inhibition at 5 µM (hERG (KCNH2)): 92%

IC50 (Beta-secretase 1 [3]): 21 nM
efflux ratio (P-gp (MDR1, ABCB1)): 37
IC50 (Beta-secretase 1 [1]): 1.5 nM
pKa [2]: 9
Structure (SMILES): CC1(c2cc(NC(=O)c3ccc(C#N)cn3)ccc2F)Cc2cnccc2C(N)=N1 (configuration not stated)
inhibition at 5 µM (hERG (KCNH2)): 85%

IC50 (Beta-secretase 1 [3]): 12 nM
efflux ratio (P-gp (MDR1, ABCB1)): 13
IC50 (Beta-secretase 1 [1]): 0.25 nM
pKa [2]: 7.6
Structure (SMILES): CC1(c2cc(NC(=O)c3ccc(C#N)cn3)ccc2F)Cc2c(F)cncc2C(N)=N1 (configuration not stated)
inhibition at 5 µM (hERG (KCNH2)): 72%

IC50 (Beta-secretase 1 [3]): 14 nM
IC50 (Beta-secretase 1 [1]): 0.36 nM
Structure (SMILES): CC1(c2cc(NC(=O)c3ccc(C#N)cn3)ccc2F)Cc2c(ccnc2F)C(N)=N1 (configuration not stated)

IC50 (Beta-secretase 1 [3]): 9.1 nM
AUC [4]: 3890 ng·h/mL
Vd [5]: 14 L/kg
fraction unbound [6]: 0.14
Kp [7]: 0.28
concentration at 24 h [8]: 47 ng/mL
Cmax [9]: 78 ng/mL
AUC [10]: 122 ng·h/mL
concentration at 10 h [11]: 0.56 ng/mL
efflux ratio (P-gp (MDR1, ABCB1)): 13
IC50 (Beta-secretase 1 [1]): 0.41 nM
Kp at 10 h [12]: 0.07
clearance [13]: 45 mL/min/kg
concentration at 24 h [14]: 0.52 ng/mL
Kp at 24 h [15]: 0.083
Tmax [16]: 4.3 h
Cmax [17]: 9 ng/mL
Ratio [18]: 3
concentration at 7 h [20]: 65 ng/mL
bioavailability [21]: 33%
concentration at 10 h [22]: 64 ng/mL
concentration at 3 h [23]: 72 ng/mL
remaining at 0.5 h [24]: 22%
Tmax [25]: 4 h
pKa [2]: 8.2
fraction unbound [27]: 0.15
Ratio [28]: 3.3
remaining at 0.5 h [29]: 93%
Structure (SMILES): C[C@@]1(c2cc(NC(=O)c3ccc(C#N)cn3)ccc2F)Cc2c(ccnc2F)C(N)=N1
inhibition at 5 µM (hERG (KCNH2)): 88%
inhibition in vivo at 1 mg/kg [19]: 49%
inhibition in vivo at 1 mg/kg [26]: 47%

IC50 (Beta-secretase 1 [3]): 8.1 nM
IC50 (Beta-secretase 1 [1]): 1.3 nM
pKa [2]: 9.5
Structure (SMILES): CC1(c2cc(NC(=O)c3ccc(C#N)cn3)ccc2F)Cc2ccncc2C(N)=N1 (configuration not stated)
inhibition at 5 µM (hERG (KCNH2)): 83%

IC50 (Beta-secretase 1 [30]): 82 nM
Structure (SMILES): CC1(c2cc(NC(=O)c3ccc(C#N)cn3)ccc2F)N=C(N)c2ccccc2O1 (configuration not stated)

IC50 (Beta-secretase 1 [3]): 394 nM
IC50 (Beta-secretase 1 [1]): 26 nM
pKa [2]: 9.8
Structure (SMILES): CC1(c2cc(NC(=O)c3ccc(C#N)cn3)ccc2F)Cc2cccnc2C(N)=N1 (configuration not stated)
